Experimental data published in paper PMC7498158 (Journal of Medicinal Chemistry, 2020).

What follows are molecules tested on PLAAT2–5 (assay: gel-based competitive ABPP, statements for all tested PLAAT members). Conditions: 10 μM inhibitor, 30 min; active = residual protein labeling ≤50%.
Assay type: biochemical, human
How it was run: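 Human PLAAT cDNA (C-terminal FLAG, pcDNA3.1) was PEI-transfected into HEK293T; cytosol came from a 100,000g spin. Cytosol was preincubated with test compound (30 min, rt), then MB064 (20 min, rt). Conditions: PLAAT2 0.25 μg/μL, 250 nM; PLAAT3 0.5 μg/μL, 250 nM; PLAAT4/5 1 μg/μL, 500 nM. In-gel fluorescence was normalized to Coomassie, in triplicate. Single-concentration screen or IC50 from dose–response curves.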

For `CCOC(=O)C(F)(F)C(O)CCc1ccccc1` (stereo not drawn) [Compound 4], which “activity on PLAAT2–5 (in words)” value is on record?
The value was “inactive”.

Which “activity on PLAAT2–5 (in words)” value does the source give for `O=C(CCc1ccc(Cl)cc1)C(=O)N1CCCCC1` [Compound 13] here?
The value was “did not show any activity”.

Which “activity on PLAAT2–5 (in words)” value does the source give for `CN(C)C(=O)C(=O)CCc1ccc(Cl)cc1` [Compound 14] here?
Its value is “did not show any activity”.

With `CN1CCN(C(=O)C(=O)CCc2ccc(Cl)cc2)CC1` [Compound 16] as the molecule, how does the “activity on PLAAT2–5 (in words)” value read?
Its value is “did not show any activity”.

For `CN(CCc1ccccc1)C(=O)C(=O)CCc1ccc(Cl)cc1` [Compound 12], which “activity on PLAAT2–5 (in words)” value is on record?
Its value is “complete loss of activity”.

How did the “activity on PLAAT2–5 (in words)” value turn out when `CCN(CCc1ccccc1)C(=O)C(=O)CCc1ccc(Cl)cc1` [Compound 22] was run?
Its value is “did not show any activity”.

Which “activity on PLAAT2–5 (in words)” value does the source give for `O=C(CCc1ccc(Cl)cc1)C(=O)N1CCOCC1` [Compound 15] here?
The value was “did not show any activity”.

With `O=C(NCCc1ccccc1)C(O)CCc1ccc(Cl)cc1` (stereo not drawn) [Compound 23, 4-(4-Chlorophenyl)-2-hydroxy-N-phenethylbutanamide] as the molecule, how does the “activity on PLAAT2–5 (in words)” value read?
The value was “no activity”.

Which “activity on PLAAT2–5 (in words)” value does the source give for `O=C(NCc1ccccc1)C(F)(F)C(O)CCc1ccccc1` (stereo not drawn) [Compound 3] here?
The value was “inactive”.

How did the “activity on PLAAT2–5 (in words)” value turn out when `COCCN(CCOC)C(=O)C(=O)CCc1ccc(Cl)cc1` [Compound 17] was run?
The value was “did not show any activity”.

Same assay, conditions: focused library screen

Which “hit potency for all tested PLAAT members (in words)” value does the source give for `O=C(CCc1ccc(Cl)cc1)C(=O)NCCCCc1ccccc1` [Compound 2] here?
Its value is “submicromolar”.

Which “hit potency for all tested PLAAT members (in words)” value does the source give for `O=C(CCc1ccc(Cl)cc1)C(=O)NCCc1ccccc1` [Compound 1, 4-(4-Chlorophenyl)-2-oxo-N-phenethylbutanamide] here?
The value was “submicromolar”.
